Results as given in ChEMBL document CHEMBL4270612, “Discovery of dual GyrB/ParE inhibitors active against Gram-negative bacteria” (Eur J Med Chem, 2018).
≈ marks a conversion by molar mass, not a printed value.

Experiments:
Pseudomonas aeruginosa [1] = test: Antibacterial activity against Pseudomonas aeruginosa PAO1 after 24 hrs by broth microdilution method; assay type: functional; settings: PAO1, 24 h
Method in brief: (§1)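 Broth microdilution per CLSI. Bacterial suspension adjusted to 1×10^6 CFU/mL in cation-adjusted Mueller–Hinton broth and mixed 1:1 with 2-fold serial compound dilutions. Final DMSO 2.5% v/v. Plates incubated at 35 °C with shaking at 140 rpm for 24 h.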

Escherichia coli [2] = test: Antibacterial activity against Escherichia coli after 24 hrs by broth microdilution method; assay type: functional; method in brief: as §1
Escherichia coli [3] = test: Antibacterial activity against tolC deficient Escherichia coli after 24 hrs by broth microdilution method; assay type: functional
Method in brief: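 Broth microdilution per CLSI guidelines. Inoculum adjusted to 1×10^6 CFU/mL in cation-adjusted Mueller–Hinton broth, added 1:1 to 2-fold serial compound dilutions; final DMSO 2.5% v/v. Plates incubated 35 °C, 140 rpm, 24 h.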

Acinetobacter baumannii [4] = test: (§2) Antibacterial activity against Acinetobacter baumannii ARC3495 after 24 hrs by broth microdilution method; assay type: functional; settings: ARC3495, 24 h; method in brief: as §1
Haemophilus influenzae = test: Antibacterial activity against Haemophilus influenzae ATCC 49247 after 24 hrs by broth microdilution method; assay type: functional; settings: ATCC 49247, 24 h; method in brief: as §1
Enterobacter cloacae = test: Antibacterial activity against Enterobacter cloacae ARC3528 after 24 hrs by broth microdilution method; assay type: functional; settings: ARC3528, 24 h; method in brief: as §1
Staphylococcus aureus [5] = test: Antibacterial activity against Staphylococcus aureus ATCC 29213 after 24 hrs by broth microdilution method; assay type: functional; settings: ATCC 29213, 24 h; method in brief: as §1
Staphylococcus aureus [6] = test: Antibacterial activity against Staphylococcus aureus ATCC 29213 after 24 hrs in presence of 2% human albumin by broth microdilution method; assay type: functional; settings: ATCC 29213, 24 h
Staphylococcus aureus [7] = test: Antibacterial activity against methicillin-resistant Staphylococcus aureus FQ-R after 24 hrs by broth microdilution method; assay type: functional
Method in brief: (§3)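 Broth microdilution per CLSI. Bacterial suspensions adjusted to 1×10^6 CFU/mL in cation-adjusted Mueller–Hinton broth, mixed 1:1 with 2-fold serial compound dilutions (final DMSO 2.5% v/v). Incubation 35 °C, 140 rpm, 24 h.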

Staphylococcus aureus [8] = test: Antibacterial activity against methicillin-resistant Staphylococcus aureus USA100 after 24 hrs by broth microdilution method; assay type: functional; settings: USA100, 24 h; method in brief: as §3
Streptococcus pyogenes = test: Antibacterial activity against Streptococcus pyogenes ARC838 after 24 hrs by broth microdilution method; assay type: functional; settings: ARC838, 24 h
Method in brief: (§4)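 Broth microdilution per CLSI. Bacterial suspension adjusted to 1×10^6 CFU/mL in cation-adjusted Mueller–Hinton broth and mixed 1:1 with 2-fold serial compound dilutions. Plates incubated at 35 °C with shaking at 140 rpm for 24 h.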

Streptococcus pneumoniae = test: Antibacterial activity against Streptococcus pneumoniae ATCC 49619 after 24 hrs by broth microdilution method; assay type: functional; settings: ATCC 49619, 24 h; method in brief: as §1
Enterococcus faecalis = test: Antibacterial activity against Enterococcus faecalis ATCC 29212 after 24 hrs by broth microdilution method; assay type: functional; settings: ATCC 29212, 24 h; method in brief: as §1
Candida albicans = test: Antifungal activity against Candida albicans ATCC 90028 after 24 hrs by broth microdilution method; assay type: functional; settings: ATCC 90028, 24 h
Pseudomonas aeruginosa [9] = test: Antibacterial activity against Pseudomonas aeruginosa ARC003 after 24 hrs by broth microdilution method; assay type: functional; settings: ARC003, 24 h; method in brief: as §1
Pseudomonas aeruginosa [10] = test: Antibacterial activity against Pseudomonas aeruginosa ARC3505 after 24 hrs by broth microdilution method; assay type: functional; settings: ARC3505, 24 h; method in brief: as §1
Pseudomonas aeruginosa [11] = test: Antibacterial activity against Pseudomonas aeruginosa ARC3506 after 24 hrs by broth microdilution method; assay type: functional; settings: ARC3506, 24 h; method in brief: as §1
Pseudomonas aeruginosa [12] = test: Antibacterial activity against Pseudomonas aeruginosa ARC3511 after 24 hrs by broth microdilution method; assay type: functional; settings: ARC3511, 24 h; method in brief: as §4
Pseudomonas aeruginosa [13] = test: Antibacterial activity against Pseudomonas aeruginosa ARC3514 after 24 hrs by broth microdilution method; assay type: functional; settings: ARC3514, 24 h; method in brief: as §4
Pseudomonas aeruginosa [14] = test: Antibacterial activity against Pseudomonas aeruginosa ARC3606 after 24 hrs by broth microdilution method; assay type: functional; settings: ARC3606, 24 h; method in brief: as §1
Pseudomonas aeruginosa [15] = test: Antibacterial activity against Pseudomonas aeruginosa ARC3607 after 24 hrs by broth microdilution method; assay type: functional; settings: ARC3607, 24 h; method in brief: as §1
Pseudomonas aeruginosa [16] = test: Antibacterial activity against Pseudomonas aeruginosa ARC3611 after 24 hrs by broth microdilution method; assay type: functional; settings: ARC3611, 24 h; method in brief: as §1
Pseudomonas aeruginosa [17] = test: Antibacterial activity against Pseudomonas aeruginosa ARC3612 after 24 hrs by broth microdilution method; assay type: functional; settings: ARC3612, 24 h; method in brief: as §1
Pseudomonas aeruginosa [18] = test: Antibacterial activity against Pseudomonas aeruginosa ARC3727 after 24 hrs by broth microdilution method; assay type: functional; settings: ARC3727, 24 h; method in brief: as §4
Pseudomonas aeruginosa [19] = test: Antibacterial activity against Pseudomonas aeruginosa ARC3756 after 24 hrs by broth microdilution method; assay type: functional; settings: ARC3756, 24 h; method in brief: as §4
Pseudomonas aeruginosa [20] = test: Antibacterial activity against Pseudomonas aeruginosa ARC3916 after 24 hrs by broth microdilution method; assay type: functional; settings: ARC3916, 24 h; method in brief: as §1
Pseudomonas aeruginosa [21] = test: Antibacterial activity against Pseudomonas aeruginosa ARC3925 after 24 hrs by broth microdilution method; assay type: functional; settings: ARC3925, 24 h; method in brief: as §4
Pseudomonas aeruginosa [22] = test: Antibacterial activity against Pseudomonas aeruginosa ARC4068 after 24 hrs by broth microdilution method; assay type: functional; settings: ARC4068, 24 h; method in brief: as §4
Acinetobacter baumannii [23] = test: Antibacterial activity against Acinetobacter baumannii ARC2675 after 24 hrs by broth microdilution method; assay type: functional; settings: ARC2675, 24 h; method in brief: as §4
Acinetobacter baumannii [24] = test: Antibacterial activity against Acinetobacter baumannii ARC2728 after 24 hrs by broth microdilution method; assay type: functional; settings: ARC2728, 24 h; method in brief: as §1
Acinetobacter baumannii [25] = test: Antibacterial activity against Acinetobacter baumannii ARC2779 after 24 hrs by broth microdilution method; assay type: functional; settings: ARC2779, 24 h; method in brief: as §1
Acinetobacter baumannii [26] = test: Antibacterial activity against Acinetobacter baumannii ARC2780 after 24 hrs by broth microdilution method; assay type: functional; settings: ARC2780, 24 h; method in brief: as §4
Acinetobacter baumannii [27] = test: Antibacterial activity against Acinetobacter baumannii ARC3485 after 24 hrs by broth microdilution method; assay type: functional; settings: ARC3485, 24 h; method in brief: as §1
Acinetobacter baumannii [28] = test: Antibacterial activity against Acinetobacter baumannii ARC3486 after 24 hrs by broth microdilution method; assay type: functional; settings: ARC3486, 24 h; method in brief: as §1
Acinetobacter baumannii [29] = test: Antibacterial activity against Acinetobacter baumannii ARC3489 after 24 hrs by broth microdilution method; assay type: functional; settings: ARC3489, 24 h; method in brief: as §1
Acinetobacter baumannii [30] = test: Antibacterial activity against Acinetobacter baumannii ARC3493 after 24 hrs by broth microdilution method; assay type: functional; settings: ARC3493, 24 h; method in brief: as §1
Acinetobacter baumannii [31] = test: as §2; assay type: functional; settings: ARC3495, 24 h; method in brief: as §1; remark: listed apart in the source
Acinetobacter baumannii [32] = test: Antibacterial activity against Acinetobacter baumannii ARC3513 after 24 hrs by broth microdilution method; assay type: functional; settings: ARC3513, 24 h; method in brief: as §1
Acinetobacter baumannii [33] = test: Antibacterial activity against Acinetobacter baumannii ARC3515 after 24 hrs by broth microdilution method; assay type: functional; settings: ARC3515, 24 h; method in brief: as §1
Acinetobacter baumannii [34] = test: Antibacterial activity against Acinetobacter baumannii ARC3657 after 24 hrs by broth microdilution method; assay type: functional; settings: ARC3657, 24 h; method in brief: as §1
Acinetobacter baumannii [35] = test: Antibacterial activity against Acinetobacter baumannii ARC3659 after 24 hrs by broth microdilution method; assay type: functional; settings: ARC3659, 24 h; method in brief: as §1
Acinetobacter baumannii [36] = test: Antibacterial activity against Acinetobacter baumannii ARC3882 after 24 hrs by broth microdilution method; assay type: functional; settings: ARC3882, 24 h; method in brief: as §1
[37] = Protein binding in human plasma; assay type: ADME, cell-free; settings: read-out: PPB (converted)
[38] = Growth inhibition of human A549 cells; assay type: cell-based

CCNC(=O)Nc1cc(-c2nc(C3CC3)cs2)c(-c2cc(-c3n[nH]c(=O)o3)cnc2N2C3CCC2CN(C)C3)cn1
MIC (Pseudomonas aeruginosa [1]): 1.14 µg/mL (≈ 1.99 µM)
MIC (Escherichia coli [2]): 0.57 µg/mL (≈ 0.994 µM)
MIC (Escherichia coli [3]): 0.11 µg/mL (≈ 0.192 µM)
MIC (Acinetobacter baumannii [4]): 0.5 µg/mL (≈ 0.872 µM)
MIC (Haemophilus influenzae): < 0.06 µg/mL
MIC (Enterobacter cloacae): 16 µg/mL (≈ 27.9 µM)
MIC (Staphylococcus aureus [5]): < 0.06 µg/mL
MIC (Staphylococcus aureus [6]): < 0.06 µg/mL
MIC (Staphylococcus aureus [7]): < 0.06 µg/mL
MIC (Staphylococcus aureus [8]): < 0.06 µg/mL
MIC (Streptococcus pyogenes): < 0.06 µg/mL
MIC (Streptococcus pneumoniae): < 0.06 µg/mL
MIC (Enterococcus faecalis): < 0.06 µg/mL
MIC (Candida albicans): > 64 µg/mL
MIC (Pseudomonas aeruginosa [9]): 1 µg/mL (≈ 1.74 µM)
MIC (Pseudomonas aeruginosa [10]): 4 µg/mL (≈ 6.97 µM)
MIC (Pseudomonas aeruginosa [11]): 2 µg/mL (≈ 3.49 µM)
MIC (Pseudomonas aeruginosa [12]): 1 µg/mL (≈ 1.74 µM)
MIC (Pseudomonas aeruginosa [13]): 2 µg/mL (≈ 3.49 µM)
MIC (Pseudomonas aeruginosa [14]): 4 µg/mL (≈ 6.97 µM)
MIC (Pseudomonas aeruginosa [15]): 4 µg/mL (≈ 6.97 µM)
MIC (Pseudomonas aeruginosa [16]): 4 µg/mL (≈ 6.97 µM)
MIC (Pseudomonas aeruginosa [17]): 4 µg/mL (≈ 6.97 µM)
MIC (Pseudomonas aeruginosa [18]): 4 µg/mL (≈ 6.97 µM)
MIC (Pseudomonas aeruginosa [19]): 4 µg/mL (≈ 6.97 µM)
MIC (Pseudomonas aeruginosa [20]): 2 µg/mL (≈ 3.49 µM)
MIC (Pseudomonas aeruginosa [21]): 4 µg/mL (≈ 6.97 µM)
MIC (Pseudomonas aeruginosa [22]): 4 µg/mL (≈ 6.97 µM)
MIC (Acinetobacter baumannii [23]): 2 µg/mL (≈ 3.49 µM)
MIC (Acinetobacter baumannii [24]): 1 µg/mL (≈ 1.74 µM)
MIC (Acinetobacter baumannii [25]): 1 µg/mL (≈ 1.74 µM)
MIC (Acinetobacter baumannii [26]): 0.5 µg/mL (≈ 0.872 µM)
MIC (Acinetobacter baumannii [27]): 2 µg/mL (≈ 3.49 µM)
MIC (Acinetobacter baumannii [28]): 2 µg/mL (≈ 3.49 µM)
MIC (Acinetobacter baumannii [29]): 1 µg/mL (≈ 1.74 µM)
MIC (Acinetobacter baumannii [30]): 1 µg/mL (≈ 1.74 µM)
MIC (Acinetobacter baumannii [31]): 0.5 µg/mL (≈ 0.872 µM)
MIC (Acinetobacter baumannii [32]): 4 µg/mL (≈ 6.97 µM)
MIC (Acinetobacter baumannii [33]): 2 µg/mL (≈ 3.49 µM)
MIC (Acinetobacter baumannii [34]): 2 µg/mL (≈ 3.49 µM)
MIC (Acinetobacter baumannii [35]): 1 µg/mL (≈ 1.74 µM)
MIC (Acinetobacter baumannii [36]): 1 µg/mL (≈ 1.74 µM)
fraction unbound [37]: 0.149
GI50 [38]: > 25 µM
